From ChEMBL document CHEMBL4229433, “The synthesis and evaluation of phenoxyacylhydroxamic acids as potential agents for Helicobacter pylori infections” (Bioorg Med Chem, 2018)

What was measured:
[1] = target: T1, Urease subunit alpha/Urease subunit beta (Helicobacter pylori (strain ATCC 700392 / 26695) (Campylobacterpylori), UniProt P69996); experiment: Inhibition of Helicobacter pylori ATCC 43504 urease assessed as reduction in ammonia production using urea as substrate preincubated for 1.5 hrs under cell free condition by indophenol method; type: protein-complex assay, Helicobacter pylori NCTC 11637 = CCUG 17874 = ATCC 43504
T1 sequence (P69996 whole entry): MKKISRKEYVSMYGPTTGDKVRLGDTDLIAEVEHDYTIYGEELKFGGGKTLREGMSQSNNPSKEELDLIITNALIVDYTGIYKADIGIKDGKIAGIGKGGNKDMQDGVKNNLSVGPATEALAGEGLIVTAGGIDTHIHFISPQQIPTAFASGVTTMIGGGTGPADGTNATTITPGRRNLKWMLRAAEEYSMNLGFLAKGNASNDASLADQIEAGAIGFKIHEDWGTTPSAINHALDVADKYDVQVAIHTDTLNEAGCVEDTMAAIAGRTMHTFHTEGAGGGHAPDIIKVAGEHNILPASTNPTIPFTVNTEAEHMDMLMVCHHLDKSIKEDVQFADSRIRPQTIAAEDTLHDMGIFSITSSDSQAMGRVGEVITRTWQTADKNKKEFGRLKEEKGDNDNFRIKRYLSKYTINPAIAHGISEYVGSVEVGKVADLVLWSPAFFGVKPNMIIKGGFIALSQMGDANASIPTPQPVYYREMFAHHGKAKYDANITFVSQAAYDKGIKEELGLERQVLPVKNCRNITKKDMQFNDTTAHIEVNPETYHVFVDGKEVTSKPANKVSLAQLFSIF
T1 sequence (P14916 whole entry, further chain): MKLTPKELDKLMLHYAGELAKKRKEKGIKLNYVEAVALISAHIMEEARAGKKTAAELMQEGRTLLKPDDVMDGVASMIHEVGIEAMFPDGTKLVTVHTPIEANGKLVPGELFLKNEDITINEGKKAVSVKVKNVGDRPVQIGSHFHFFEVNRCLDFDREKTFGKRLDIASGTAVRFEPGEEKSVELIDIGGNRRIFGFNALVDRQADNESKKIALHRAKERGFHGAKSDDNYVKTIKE
Procedure, shortened: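 Crude urease from H. pylori ATCC 43504 grown 24 h at 37 °C, micro-aerobic, in Brucella broth with 10% sheep blood. Cells were PBS-washed, frozen at −80 °C, sonicated with protease inhibitors, centrifuged, desalted on G-25 and kept in 50% glycerol at 4 °C. Enzyme (10U) was preincubated with compound 1.5 h at room temperature. Ammonia was read by the indophenol method.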

[2] = target: T1, Urease subunit alpha/Urease subunit beta; experiment: (§1) Inhibition of urease in Helicobacter pylori ATCC 43504 assessed as reduction in ammonia production using urea as substrate preincubated for 1.5 hrs by indophenol method; type: protein-complex assay, Helicobacter pylori NCTC 11637 = CCUG 17874 = ATCC 43504
Procedure, shortened: (§2)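 Crude urease from sonicated H. pylori cells (grown 24 h, 37 °C, microaerobic, Brucella broth + 10% sheep blood), PBS-washed, frozen at –80 °C, desalted on Sephadex G-25, stored in 50% glycerol at 4 °C; 10U enzyme preincubated with compound 1.5 h at room temperature; ammonia measured by Weatherburn indophenol method.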

[3] = target: T2, Urease subunit alpha/Urease subunit beta (Helicobacter pylori (strain ATCC 700392 / 26695) (Campylobacterpylori)) (UniProt P69996+P14916); experiment: as §1; type: protein-complex assay; conditions: Helicobacter pylori NCTC 11637 = CCUG 17874 = ATCC 43504; procedure, shortened: as §2
T2 sequence (P14916 whole entry, looked up): as the sequence (P14916 whole entry, further chain) above
T2 sequence (P69996 whole entry, looked up): as the sequence (P69996 whole entry) above

[4] = target: T2, Urease subunit alpha/Urease subunit beta (Helicobacter pylori (strain ATCC 700392 / 26695) (Campylobacterpylori)); experiment: Ratio of IC50 for inhibition of urease in Helicobacter pylori ATCC 43504 intact cells to IC50 for inhibition of Helicobacter pylori ATCC 43504 urease under cell free condition; conditions: Helicobacter pylori NCTC 11637 = CCUG 17874 = ATCC 43504
[5] = target: T1, Urease subunit alpha/Urease subunit beta; experiment: Mixed-type inhibition of Helicobacter pylori ATCC 43504 urease assessed as enzyme-substrate-inhibitor complex using urea as substrate preincubated for 1.5 hrs; type: protein-complex assay, Helicobacter pylori NCTC 11637 = CCUG 17874 = ATCC 43504
Procedure, shortened: (§3)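 Ammonia production rate measured by the indophenol method over a urea concentration gradient at each fixed inhibitor concentration. Inhibition type was assigned by nonlinear fitting to the general kinetic equation. Ki and Ki' were taken as the X-axis intercepts of linear fits of the fitted parameters against inhibitor concentration.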

[6] = target: T1, Urease subunit alpha/Urease subunit beta; experiment: Mixed-type inhibition of Helicobacter pylori ATCC 43504 urease assessed as enzyme-inhibitor complex using urea as substrate preincubated for 1.5 hrs; type: protein-complex assay, Helicobacter pylori NCTC 11637 = CCUG 17874 = ATCC 43504; procedure, shortened: as §3
[7] = target: T2, Urease subunit alpha/Urease subunit beta (Helicobacter pylori (strain ATCC 700392 / 26695) (Campylobacterpylori)); experiment: Potency index, ratio of acetohydroxamic acid IC50 to compound IC50 for inhibition of Helicobacter pylori ATCC 43504 urease; type: protein-complex assay; conditions: Helicobacter pylori NCTC 11637 = CCUG 17874 = ATCC 43504
[8] = target: T2, Urease subunit alpha/Urease subunit beta (Helicobacter pylori (strain ATCC 700392 / 26695) (Campylobacterpylori)); experiment: Potency index, ratio of acetohydroxamic acid IC50 to compound IC50 for inhibition of urease in Helicobacter pylori ATCC 43504; type: protein-complex assay; conditions: Helicobacter pylori NCTC 11637 = CCUG 17874 = ATCC 43504

SMILES	IC50 [1] [µM]	also measured
O=C(COc1ccc(Cl)cc1)NO	1.26	–
O=C(CCOc1ccc(Br)cc1)NO	0.86	IC50 [2]: 16.3 µM; inhibition [3]: Dose-dependent effect; Ratio IC50 [4]: 14 to 24
Cc1ccc(OCCC(=O)NO)cc1	1.38	–
Cc1ccc(OCC(=O)NO)cc1	57.1	–
O=C(CCOc1ccc(Cl)cc1)NO	0.44	IC50 [2]: 8.2 µM; inhibition [3]: Dose-dependent effect; Ki [5]: 0.054 µM; Ratio IC50 [4]: 14 to 24; Ki [6]: 0.043 µM
O=C(COc1cccc([N+](=O)[O-])c1)NO	94.7	–
O=C(CCOc1ccc(F)cc1)NO	1.13	–
Cc1cccc(OCCC(=O)NO)c1	3.38	–
O=C(CCOc1ccc(Cl)c(Cl)c1)NO	0.061	IC50 [2]: 0.89 µM; inhibition [3]: Dose-dependent effect; Ratio IC50 [7]: > 450; Ratio IC50 [4]: 14 to 24; Ratio IC50 [8]: > 120
O=C(COc1cc(Cl)ccc1Cl)NO	9.02	–
O=C(CCOc1cccc(Cl)c1)NO	1.23	–
O=C(COc1cc(Cl)cc(Cl)c1)NO	3.22	–
COc1ccc(OCCC(=O)NO)cc1	8.35	–
O=C(CCOc1cc(Cl)ccc1Cl)NO	13.1	–
O=C(COc1ccccc1)NO	131	–
O=C(COc1c(Cl)cccc1Cl)NO	353	–
Cc1ccccc1OCC(=O)NO	154	–
O=C(COc1cccc(Cl)c1Cl)NO	179	–
COc1ccc(OCC(=O)NO)cc1	49.5	–

SMILES	IC50 [1] [µM]	also measured
O=C(COc1ccc(Br)cc1)NO	5.35	–
O=C(CCOc1ccccc1)NO	4.18	–
O=C(COc1cccc(Cl)c1)NO	10.4	–
Cc1cc(C)cc(OCC(=O)NO)c1	41.9	–
O=C(COc1cccc(F)c1)NO	27	–
O=C(COc1ccccc1[N+](=O)[O-])NO	144	–
O=C(COc1ccc(Cl)cc1Cl)NO	0.83	IC50 [2]: 21.4 µM; inhibition [3]: Dose-dependent effect; Ratio IC50 [4]: 14 to 24
O=C(COc1ccc(F)cc1)NO	18.9	–
Cc1ccccc1OCCC(=O)NO	6.74	–
O=C(CCOc1cc(F)cc(F)c1)NO	5.09	–
O=C(COc1ccccc1F)NO	121	–
O=C(COc1ccc([N+](=O)[O-])cc1)NO	62.1	–
O=C(COc1ccc(Cl)c(Cl)c1)NO	0.52	IC50 [2]: 12.8 µM; inhibition [3]: Dose-dependent effect; Ratio IC50 [4]: 14 to 24
O=C(COc1cc(F)cc(F)c1)NO	205	–
Cc1cc(C)cc(OCCC(=O)NO)c1	10.4	–
O=C(CCOc1cccc(F)c1)NO	2.05	–
O=C(COc1ccccc1Cl)NO	78.5	–
Cc1cccc(OCC(=O)NO)c1	85.1	–
